Exocytosis inh = LAMP-1 surface exposure blockers, TALL-104 cells – cell-based, flow cytometry, MLPCN library, primary screen. inhibition, % at 10 µM. TALL-104 LAMP-1 surface exposure; cells stimulated with thapsigargin and PMA. AID 651702, 2012. 360,000 compounds, 0.66% hits;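 active = inhibition above about 55%, limit read from the data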
CHOP UPR activ = activators of apoptotic CHOP UPR arm, primary screen, cell-based, CHO-CHOP luciferase reporter, luminescence, uHTS; AID 449763, 2010; 330,000 compounds, 0.34% hits; activation, % at 10 µM; UPR activation; percent of tunicamycin response over DMSO baseline;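 active = at 10 µM dose, activation of 40% or more, normalized to positive control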;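 note: 100% = tunicamycin at 10 µg/mL and 0% = DMSO alone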
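assay system = CHO CHOP reporter cells | amount = 500 CHO-CHOP cells per well | buffer or medium = F12 with 10% FBS | incubation = 16-18 h cell attachment, then 6 h compound exposure, 37 °C | detection = luminescence read with Steady-Glo | read-out = percent activation relative to tunicamycin control | controls = tunicamycin high control, DMSO low control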
UPR XBP1 act = activators of adaptive XBP1 UPR arm, primary screen, cell-based, CHO-XBP1 luciferase reporter, luminescence, uHTS. IRE1-XBP1 UPR activation; percent of tunicamycin response, DMSO as zero. activation, % at 20 µM. 330,000 compounds, 0.33% hits;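 active = versus positive control, 20 µM dose yields 30% or more activation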;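 note: 100% = tunicamycin at 10 µg/mL and 0% = DMSO only wells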
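Material: CHO-XBP1 cells stably carrying IRE1-XBP1-driven luciferase reporter | Medium: F12 with 10% serum | Compound dosing: 20 µM single concentration, DMSO 1% | Incubation: Overnight seeding at 37 °C, 6 h compound treatment at 37 °C | Detection: Steady-Glo luminescence read | Read-out basis: % activation of reporter signal versus tunicamycin and DMSO controls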
Mdm2-MdmX inh = inhibitors of human Mdm2-MdmX association, primary screen, cell-based, luminescence, split luciferase, SaOS-2, uHTS. SaOS-2 split-luciferase Mdm2/MdmX complementation. 330,000 compounds, 3% hits. AID 485346, 2010. Protein Mdm4 (Homo sapiens) + E3 ubiquitin-protein ligase Mdm2 (Homo sapiens), …. inhibition, % at 8 µM;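 active = inhibition of at least 50% at 8 µM in the primary screen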
ABHD5-PLIN5 inh = ABHD5-PLIN5 interaction inhibitors, primary screen, cell lysate, split luciferase complementation, luminescence | Split G. princeps luciferase complementation, 4 h | 360,000 compounds, 0.78% hits | Perilipin-5 (Homo sapiens) + 1-acylglycerol-3-phosphate O-acyltransferase ABHD5 (Homo … | inhibition, % at 4 µM | AID 602281, 2012;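 active = inhibition above the mean inhibition across every tested compound plus 3 SD, cut at about 22% in these data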;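 note: 0% = DMSO only wells and the 100% control is not disclosed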
Mdm2 MdmX conf = Mdm2-MdmX complex disruptors, retested hits, confirmation, luminescence, single concentration; inhibition, % at 8 µM; Mdm2-MdmX binding, luminescent assay; shares compounds with Mdm2-MdmX inh; 10,000 compounds, 55% hits; in the data active = inhibition above about 40%
FLuc counter = full-length luciferase signal inhibition, confirmation, counter-screen for Mdm2/MdmX interaction inhibitor project, cell-based, single concentration, SaOS-2; 6,200 compounds, 77% hits; AID 504607, 2011; inhibition, % at 8 µM; shares compounds with Mdm2-MdmX inh; SaOS-2 full-length luciferase counterscreen, luminescence;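 active = mean inhibition at 8 µM reaching about 37%, which flags the compound as non-specific, limit read from the data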;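 note: p53-null SaOS-2 cells with luciferase driven by a doxycycline-inducible promoter; compound on cells about two nights before reading with doxycycline added after day one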
An asterisk follows results filed as active; nt = no result given. Sampled rows, rich in hits. Any-hit rate of the full collection: about 4%.

SMILES	Exocytosis inh	CHOP UPR activ	UPR XBP1 act	Mdm2-MdmX inh	ABHD5-PLIN5 inh	Mdm2 MdmX conf	others
Cn1c(CSCc2ccc(F)cc2)n[nH]c1=S	-14.4	0.2	-4.4	4.0	-4.1	nt
Cc1ccc(C(=O)c2cc([N+](=O)[O-])ccc2N2CCN(C)CC2)cc1	4.4	-1.1	0.6	50.3*	1.9	60.1*	FLuc counter=54.6*
COc1cc(C(N)=O)cc(Br)c1OC	1.5	-0.2	-2.4	59.0*	0.7	2.3
CC(C)(C)OC(=O)CNC(=O)c1[nH]cnc1C(=O)Nc1ccc(CNC(=O)OC(C)(C)C)cc1	0.4	4.4	-2.3	62.6*	-7.9	54.1*	FLuc counter=74.2*
CN=c1scc(-c2ccccc2F)n1/N=C(\C)c1cccnc1	-0.4	2.8	3.0	-135.9	-5.2	nt
COc1ccc(C)cc1Nc1nc(N)c2cc(OC)c(OC)cc2n1	17.5	0.0	6.7	50.8*	-5.1	15.0
CC1CCC(C(C)C)C(OC(=O)C[n+]2cc(-c3ccc(Cl)cc3)n3c2CCCCC3)C1 (centres undefined)	21.4	0.6	8.2	85.2*	8.2	74.3*	FLuc counter=36.5*
COc1ccc2nc(NC(=O)CSc3nc4ccccc4o3)sc2c1	-1.5	0.1	0.6	39.2	-4.8	nt
CCN(CC)CCCNC(=O)c1sc2ncn(CC(=O)Nc3ccc(C)c(Cl)c3)c(=O)c2c1C	-6.7	-1.1	-0.7	53.4*	4.0	20.9
O=C(Nc1cnn(Cc2ccc(Cl)cc2)c1)c1cccs1	-3.0	-2.3	-1.6	21.4	2.9	nt
CN(C)c1ccc(/C=C/c2nc3ccccc3s2)cc1	0.3	-7.2	-5.5	64.1*	4.9	-41.6
Cc1ccc2nc(SCC(=O)N3c4ccccc4CC3C)c(C)cc2c1 (centres undefined)	1.8	-0.6	-1.9	6.6	3.8	nt
Cc1ccc(S(=O)(=O)N2C[C@@H]3[C@H]4CC[C@H](C4)[C@@H]3[C@@H](C)[C@@H]2c2cccn2Cc2ccccc2)cc1	2.6	5.3	4.7	0.5	3.5	nt
N#C/C(=C\c1cc([N+](=O)[O-])c(N2CCOCC2)cc1N1CCOCC1)c1nc2ccccc2[nH]1	0.1	1.4	10.2	49.2	-0.1	nt
Cc1ccc(NC(=O)COc2ccc3c(c2)OCO3)c(C)c1	-4.0	5.9	0.0	-22.7	-5.3	nt
CC1(C)CC(=O)C=C(c2cccc3c2oc2ccccc23)C1	-1.1	1.8	5.2	-44.0	-1.3	nt
Cc1nnc(N2C(=O)c3cccc4c([N+](=O)[O-])ccc(c34)C2=O)s1	85.9*	12.9	4.4	60.8*	8.4	37.5
CCOC(=O)C1(CCOc2ccccc2)CCN(Cc2ccncc2)CC1	-0.8	-1.9	-3.4	6.3	7.0	nt
COc1ccc(C(=O)/C(C#N)=N/Nc2ccccc2[N+](=O)[O-])cc1	10.7	0.7	0.6	46.5	1.0	nt
COc1ccc(/C=C2\CN(Cc3ccccc3)C/C(=C\c3ccc(OC)cc3OC)C2=O)c(OC)c1	0.7	2.6	4.0	66.6*	15.4	60.5*	FLuc counter=63.2*
COc1cc(C#Cc2c(-c3cncn3C)n(C)c3ccc(-c4cnc(N5CCOCC5)nc4)cc23)cc(OC)c1	0.6	18.7	6.7	80.9*	3.0	14.2
Cc1ccc(C)c(S(=O)(=O)N2CCCC2CNC(=O)C(=O)NCCc2ccco2)c1 (centres undefined)	-5.4	0.2	0.1	30.1	-1.6	nt
Cc1ccc(S(=O)(=O)Nc2cccc(C(=O)NCc3cccnc3)c2)cc1F	1.3	-0.6	-1.7	50.7*	-5.5	76.2*	FLuc counter=61.5*
Cc1ccsc1C(=O)NNC(=S)NC1CCCCC1	-2.1	4.0	-0.3	-0.9	-1.0	nt
CCCCOc1ccc(C2(C)NC(=O)N(C)C2=O)cc1 (centres undefined)	-8.0	0.6	-3.0	22.5	0.1	nt
SMILES	Exocytosis inh	CHOP UPR activ	UPR XBP1 act	Mdm2-MdmX inh	ABHD5-PLIN5 inh	Mdm2 MdmX conf	others
O=C(NC1CCCC1)C1C(c2ccccc2)=Nc2ccccc2N1C(=O)c1ccc(C(F)(F)F)cc1 (centres undefined)	1.3	nt	nt	nt	-4.9	nt
Cc1cc(C)c2ccc(N)nc2c1O	-0.9	1.0	4.1	82.9*	3.0	74.7*	FLuc counter=41.4*
COC(=O)CC1Oc2ccc(C)cc2NC1=O (centres undefined)	2.5	-1.0	-1.3	-5.2	5.0	nt
O=C(CCCn1c(=O)[nH]c2ccccc2c1=O)N1CCN(c2ccccn2)CC1	6.9	-1.9	-1.4	-2.0	4.7	nt
CCOC(=O)C1=CN(Cc2cccc(F)c2)S(=O)(=O)NC1CCc1ccccc1 (centres undefined)	3.3	3.8	-2.4	60.8*	-9.3	29.1	FLuc counter=47.0*
Nc1nnn(CC(=O)N/N=C/c2ccco2)n1	-4.1	1.2	-2.9	6.3	4.4	nt
CCCN1C(=O)C(=O)c2cc(Cl)ccc21	14.0	2.0	24.8	72.7*	5.6	66.6*	FLuc counter=45.4*
COc1cc(Br)cc(/C=C/c2ccc3cccc(O)c3n2)c1OC	-3.9	0.8	5.4	65.4*	-6.3	26.1
COc1ccccc1Nc1nc(NCC(C)C)nc(N)c1[N+](=O)[O-]	11.7	3.2	13.6	62.0*	-2.8	46.7*	FLuc counter=59.1*
CCCCN(C)CCNC(=S)Nc1ccc2nc(N3CCN(CC)CC3)cc(C)c2c1	15.5	1.5	0.2	73.9*	-1.4	36.2	FLuc counter=51.0*
Cc1nc2c(C)cccc2cc1C(=O)N/N=C/c1ccc(C(=O)O)cc1	2.3	-0.3	1.0	-14.8	-1.8	nt
Cc1nn(C)c(C)c1/C=N/NC(=O)C(C)(C)Oc1ccc(Cl)cc1	2.3	-1.3	-2.4	33.8	0.2	nt
CNc1ccc(Br)cc(C(=O)/C=C/c2ccc(OC)cc2OC)c1=O	-1.6	-4.9	-6.2	11.6	14.2	nt
CC1(CCc2ccccc2)NC(=O)N(CC(=O)Nc2ccccc2)C1=O (centres undefined)	-1.9	3.8	0.9	-57.7	9.4	nt

Compound activity from PubChem.
